Source: ChEMBL document CHEMBL1687879, “Synthesis, glucose uptake activity and structure-activity relationships of some novel glitazones incorporated with glycine, aromatic and alicyclic amine moieties via two carbon acyl linker” (2011)

Columns and labels:
Format in all cases: functional, Diaphragm
[1] = Antidiabetic activity in rat hemidiaphragm assessed as glucose uptake at 2 mg after 45 mins in presence of insulin
How it was run: (§1)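 Isolated rat hemi-diaphragm in Tyrode, test agent at 1 mg or 2 mg with or without insulin; 45 min incubation at 21 °C, shaking at 60 cycles/min. Medium glucose measured by GOD/POD enzymatic method; uptake expressed as mg/dl/45 min. Run in triplicate, mean ± SEM; groups compared by one-way ANOVA with Dunnett's post-test.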

[2] = Antidiabetic activity in rat hemidiaphragm assessed as glucose uptake at 1 mg after 45 mins in absence of insulin; how it was run: as §1
[3] = Antidiabetic activity in rat hemidiaphragm assessed as glucose uptake at 1 mg after 45 mins in presence of insulin; how it was run: as §1
[4] = Antidiabetic activity in rat hemidiaphragm assessed as glucose uptake at 2 mg after 45 mins in absence of insulin; how it was run: as §1

CCc1cccc(CC)c1NC(=O)COc1ccc(/C=C2\SC(=S)NC2=O)cc1
Activity [1]: 28.5 mg/dL | Activity [2]: 14.5 mg/dL | Activity [3]: 28.83 mg/dL | Activity [4]: 15.66 mg/dL

O=C(CN1C(=O)S/C(=C\c2ccc(Cl)cc2Cl)C1=O)Nc1ccccc1
Activity [1]: 42.44 mg/dL | Activity [2]: 18.33 mg/dL | Activity [3]: 41.93 mg/dL | Activity [4]: 18.5 mg/dL

COc1cc(/C=C2\SC(=O)N(CC(=O)Nc3ccccc3)C2=O)ccc1O
Activity [1]: 30.83 mg/dL | Activity [2]: 15.5 mg/dL | Activity [3]: 28.5 mg/dL | Activity [4]: 16.96 mg/dL

O=C(CN1C(=O)S/C(=C\c2ccc(Cl)cc2)C1=O)Nc1ccccc1
Activity [1]: 36.66 mg/dL | Activity [2]: 16.83 mg/dL | Activity [3]: 36.03 mg/dL | Activity [4]: 16.9 mg/dL

O=C(CN1C(=O)S/C(=C\c2cccc(Cl)c2)C1=O)Nc1ccccc1
Activity [1]: 40.5 mg/dL | Activity [2]: 17.83 mg/dL | Activity [3]: 39 mg/dL | Activity [4]: 17.63 mg/dL

Cc1ccc(NC(=O)COc2ccc(/C=C3\SC(=S)NC3=O)cc2)cc1
Activity [1]: 34.16 mg/dL | Activity [2]: 15.33 mg/dL | Activity [3]: 33.79 mg/dL | Activity [4]: 16.56 mg/dL

O=C(CN1C(=O)S/C(=C\c2ccccc2Cl)C1=O)Nc1ccccc1
Activity [1]: 27.16 mg/dL | Activity [2]: 13.81 mg/dL | Activity [3]: 26.03 mg/dL | Activity [4]: 14.03 mg/dL

O=C(CN1C(=O)S/C(=C\c2ccco2)C1=O)Nc1ccccc1
Activity [1]: 32.29 mg/dL | Activity [2]: 15.66 mg/dL | Activity [3]: 32.16 mg/dL | Activity [4]: 15.86 mg/dL

Cc1ccc(NC(=O)COc2ccc(/C=C3\SC(=O)NC3=O)cc2)cc1
Activity [1]: 33.5 mg/dL | Activity [2]: 16 mg/dL | Activity [3]: 33.83 mg/dL | Activity [4]: 16.16 mg/dL

O=C(COc1ccc(/C=C2\SC(=S)NC2=O)cc1)Nc1ccccc1
Activity [1]: 35.33 mg/dL | Activity [2]: 16.16 mg/dL | Activity [3]: 34.66 mg/dL | Activity [4]: 16.33 mg/dL

O=C(CN1C(=O)S/C(=C\c2ccccc2)C1=O)Nc1ccccc1
Activity [1]: 39 mg/dL | Activity [2]: 17.72 mg/dL | Activity [3]: 38.3 mg/dL | Activity [4]: 18 mg/dL

COc1ccc(NC(=O)COc2ccc(/C=C3\SC(=O)NC3=O)cc2)cc1
Activity [1]: 35.66 mg/dL | Activity [2]: 16.66 mg/dL | Activity [3]: 34.16 mg/dL | Activity [4]: 16.83 mg/dL

COc1ccc(NC(=O)COc2ccc(/C=C3\SC(=S)NC3=O)cc2)cc1
Activity [1]: 37.09 mg/dL | Activity [2]: 16.91 mg/dL | Activity [3]: 35 mg/dL | Activity [4]: 17.01 mg/dL

CCc1cccc(CC)c1NC(=O)COc1ccc(/C=C2\SC(=O)NC2=O)cc1
Activity [1]: 29.8 mg/dL | Activity [2]: 15.82 mg/dL | Activity [3]: 29 mg/dL | Activity [4]: 15 mg/dL

COc1ccc(/C=C2\SC(=O)N(CC(=O)Nc3ccccc3)C2=O)cc1
Activity [1]: 43.9 mg/dL | Activity [2]: 18.71 mg/dL | Activity [3]: 42.16 mg/dL | Activity [4]: 19.66 mg/dL

CN(CCOc1ccc(CC2SC(=O)NC2=O)cc1)c1ccccn1 (stereo not given) [ROSIGLITAZONE]
Activity [1]: 50.33 mg/dL | Activity [2]: 19 mg/dL | Activity [3]: 48.34 mg/dL | Activity [4]: 20.36 mg/dL

O=C(COc1ccc(/C=C2\SC(=O)NC2=O)cc1)Nc1ccccc1
Activity [1]: 42.69 mg/dL | Activity [2]: 18.46 mg/dL | Activity [3]: 41.16 mg/dL | Activity [4]: 18.5 mg/dL

O=C(CN1C(=O)S/C(=C\c2ccccc2O)C1=O)Nc1ccccc1
Activity [1]: 42.26 mg/dL | Activity [2]: 18 mg/dL | Activity [3]: 41.85 mg/dL | Activity [4]: 18.33 mg/dL

O=C(CN1C(=O)S/C(=C\C=C\c2ccccc2)C1=O)Nc1ccccc1
Activity [1]: 36.66 mg/dL | Activity [2]: 15 mg/dL | Activity [3]: 36.16 mg/dL | Activity [4]: 16.16 mg/dL

CCOC(=O)CNC(=O)CN1C(=O)S/C(=C\c2ccc(OC)cc2)C1=O
Activity [1]: 43.07 mg/dL | Activity [2]: 18.28 mg/dL | Activity [3]: 41.5 mg/dL | Activity [4]: 18.79 mg/dL
